Screens from PubChem BioAssay.
Hits are enriched below; roughly 3.5% of the tested compounds scored in any of these assays.
PAFAH2 inh – inhibitors of human PAFAH2. Q99487. recombinant PAFAH2, FP-rhodamine activity probe, fluorescence polarization. inhibition, % at 3.39 µM. hit rate 0.99% among 340,000. AID 492956;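 active means inhibition above the mean over all tested compounds plus 3 SD, cut at about 30% in these data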;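 further: inhibitors block probe labeling of enzyme so polarization drops; 0% = enzyme with DMSO and 100% = wells lacking PAFAH2 protein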
PAFAH1B3 inh – PAFAH1B3 (human) inhibition. Q15102. recombinant PAFAH1B3, FP-rhodamine probe, fluorescence polarization. inhibition, % at 3.39 µM. hit rate 0.28% among 340,000;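 active means inhibition above the screen-wide average of all tested compounds plus 3 SD, cut at about 25% in these data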;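 further: 0% = enzyme with DMSO only and 100% = wells lacking PAFAH1B3 protein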
PAFAH1B2 inh – blocks human PAF acetylhydrolase 1b catalytic subunit 2 | recombinant PAFAH1B2, FP-rhodamine activity probe, fluorescence polarization | inhibition, % at 3.39 µM | hit rate 1.2% among 340,000 | AID 492953;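 active means inhibition above the mean of all tested compounds plus 3 SD, cut at about 24% in these data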;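 further: 0% = enzyme with DMSO and 100% = wells lacking PAFAH1B2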
Apaf-1 inh – human Apaf-1 inhibition; reconstituted apoptosome caspase-3 activity, DEVD-Rh110 fluorescence; AID 489030; hit rate 0.71% among 330,000; inhibition, % at 20 µM; active means inhibition of at least 40% at 20 µM;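 further: plate controls were DMSO wells for no effect and DEVD-CHO caspase inhibitor wells for full effect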
Target sequence (O14727 whole entry, looked up): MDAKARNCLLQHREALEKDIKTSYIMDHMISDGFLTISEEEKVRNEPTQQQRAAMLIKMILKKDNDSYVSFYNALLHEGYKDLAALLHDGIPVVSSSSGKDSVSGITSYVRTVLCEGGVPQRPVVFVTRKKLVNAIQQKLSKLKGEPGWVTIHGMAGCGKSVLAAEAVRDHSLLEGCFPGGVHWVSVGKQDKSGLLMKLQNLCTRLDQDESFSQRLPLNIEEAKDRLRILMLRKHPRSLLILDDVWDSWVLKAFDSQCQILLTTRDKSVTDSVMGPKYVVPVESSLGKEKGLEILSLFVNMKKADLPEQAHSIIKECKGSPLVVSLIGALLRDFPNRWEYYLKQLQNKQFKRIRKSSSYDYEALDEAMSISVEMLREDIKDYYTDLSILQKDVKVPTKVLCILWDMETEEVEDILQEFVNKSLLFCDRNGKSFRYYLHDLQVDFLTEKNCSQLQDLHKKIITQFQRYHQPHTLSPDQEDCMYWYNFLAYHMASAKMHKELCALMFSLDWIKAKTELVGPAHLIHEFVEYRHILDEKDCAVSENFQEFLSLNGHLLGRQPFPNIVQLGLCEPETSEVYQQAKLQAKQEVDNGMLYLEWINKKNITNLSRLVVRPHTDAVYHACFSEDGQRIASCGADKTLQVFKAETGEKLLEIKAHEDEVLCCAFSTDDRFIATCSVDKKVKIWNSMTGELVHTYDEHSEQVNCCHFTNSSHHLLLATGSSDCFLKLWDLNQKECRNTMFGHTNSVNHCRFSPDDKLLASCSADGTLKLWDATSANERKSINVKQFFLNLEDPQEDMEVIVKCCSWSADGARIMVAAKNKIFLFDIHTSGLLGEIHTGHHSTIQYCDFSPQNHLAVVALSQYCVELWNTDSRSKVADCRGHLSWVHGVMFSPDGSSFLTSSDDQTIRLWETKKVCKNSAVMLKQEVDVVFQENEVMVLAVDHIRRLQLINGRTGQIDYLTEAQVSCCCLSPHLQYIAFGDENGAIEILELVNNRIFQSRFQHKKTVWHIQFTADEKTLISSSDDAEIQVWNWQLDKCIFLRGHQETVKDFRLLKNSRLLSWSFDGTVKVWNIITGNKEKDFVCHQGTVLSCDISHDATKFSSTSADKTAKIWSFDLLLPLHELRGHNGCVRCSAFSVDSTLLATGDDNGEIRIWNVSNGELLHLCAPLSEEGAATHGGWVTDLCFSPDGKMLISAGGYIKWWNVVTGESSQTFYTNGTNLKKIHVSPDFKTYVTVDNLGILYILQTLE
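Material: biochemical Apaf-1 apoptosome reconstitution. Medium: Hepes buffer, pH 7.5. Also added: cytochrome c activation, bis-DEVD rhodamine 110 substrate. Timing: 30 min compound preincubation, 50 min activation, room temperature. Measured by: rhodamine 110 fluorescence at Ex 480/Em 540 nm.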
pPAFAH inh – pPAFAH (human) enzyme inhibition | AID 463082 | hit rate 1.5% among 330,000 | recombinant pPAFAH, FP-rhodamine probe fluorescence polarization | inhibition, % at 3.39 µM | Q13093;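 active means inhibition above the mean inhibition across the screen plus 3 SD, cut at about 25% in these data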;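 further: inhibitors block binding of the rhodamine activity-based probe so polarization drops; 0% = enzyme with DMSO and 100% = wells lacking pPAFAH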
PREPL inhibitor – inhibits the human prolyl oligopeptidase-like enzyme. recombinant PREPL, fluorescence polarization activity-based probe. inhibition, % at 5.96 µM. AID 2751. hit rate 0.68% among 320,000. Q4J6C6; in the data active means inhibition above about 43%;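 further: 0% = enzyme with DMSO and 100% = wells lacking enzyme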
Apaf-1 inh conf2 – Apaf-1 inhibition, single-dose confirmed. hit rate 25% among 1,800. shares compounds with Apaf-1 inh. inhibition, % at 20 µM. reconstituted apoptosome, caspase-3 DEVD-Rh110 fluorescence;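 active means mean inhibition of at least 40% at 20 µM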;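 further: plate controls were DMSO wells for no effect and DEVD-CHO caspase inhibitor control wells for full effect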
Rh110 interf inh – counter-screen for Apaf-1 inhibitors: fluorescence interference. shares compounds with Apaf-1 inh. Rh110 fluorescence interference, quenched caspase reaction. activation (fluorescence interference), % at 20 µM. 1,800 tested, under 10 active. AID 504615;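 active means signal rise of 40% or more at 20 µM, treated as a fluorescence artifact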
Fluor interf inh – counter-screen for Apaf-1 inhibitors: fluorescence interference, dose response. shares compounds with Apaf-1 inh. fluorescence interference counterscreen, Apaf-1 assay format. IC50, µM. 460 tested, under 10 active; call rule not given here
* marks the source's active call; other numbers are inactive results; · = no result shown.

SMILES	PAFAH2 inh	PAFAH1B3 inh	PAFAH1B2 inh	Apaf-1 inh	pPAFAH inh	PREPL inhibitor	Apaf-1 inh conf2	Rh110 interf inh	Fluor interf inh
O=c1c2cnn(-c3ccccc3)c2nc(-c2cccs2)n1-c1ccc(Cl)cc1	3	3	5	16	4	4	·	·	·
COc1cccc(-c2sc3ccccc3c2-c2ccc(OCCN3CCCC3)cc2)c1	1	-1	-2	71*	4	6	25	14	·
CN(C)/C(=N\S(=O)(=O)c1ccccc1)c1ccc(Cl)cc1	1	4	9	1	3	2	·	·	·
CN(C)C=Nc1ccc2nc3c(cc2c1)[nH]c1ccccc13	1	-2	1	46*	5	19	44*	-2	>100
CCOc1ccc(S(=O)(=O)N2CCC(C(=O)NCC3CCCO3)CC2)cc1 (centres undefined)	-3	-1	-5	3	2	-1	·	·	·
CN(Cc1ccccc1)c1oc(-c2ccco2)nc1C#N	-2	4	1	41*	3	-3	15	-3	·
O=C(CCNS(=O)(=O)c1ccccc1F)N1CCN(C(c2ccccc2)c2ccccc2)CC1	-4	1	5	11	-1	3	·	·	·
COCCN(C(=O)CCC(=O)Nc1ccccn1)C(C(=O)NCCC(C)C)c1ccc(F)cc1 (centres undefined)	-4	1	-2	1	2	12	·	·	·
COc1ccc(OCc2cc(C(=O)NC3CCOCC3)no2)c2ccccc12	-1	15	8	41*	8	3	37	-3	·
OCCCCNc1cccc2ccccc12	6	4	-3	81*	5	19	18	-2	·
COc1cc2sc(-c3ccccc3OC)c(-c3ccc(OCCN4CCOCC4)cc3)c2cc1OC	8	4	1	27	19	·	·	·	·
O=C(NCCCn1ccnc1)c1noc2c1CCc1ccccc1-2	-4	11	0	47*	6	6	40	2	·
O=C(Nc1ccncc1)c1cc(-c2cccc(Br)c2)nc2ccccc12	-9	-2	-4	47*	-5	-6	19	8	·
CC(OC(=O)c1ccc(=O)n(Cc2ccccc2)n1)C(=O)Nc1cccc(Cl)c1 (centres undefined)	1	-3	-2	9	5	-8	·	·	·
CC(C)(C)N1C(=O)Cc2c1nc(N)c1c(N)nc(N3CCCCC3CO)c(C#N)c21 (centres undefined)	5	-3	4	99*	19	39	21	3	·
CC(OC(=O)c1ccncc1)C(=O)NC1CCCC1 (centres undefined)	1	12	8	0	1	14	·	·	·
CN(C)C(=O)CSc1nc2ccc(C(=O)c3ccccc3)cc2[nH]1	2	7	5	-10	-5	11	·	·	·
O=C(Cc1ccc(Cl)cc1)N1CCc2ccccc2C1	0	0	6	-5	8	-8	·	·	·
CCCCc1oc2ccccc2c1C(=O)c1cc(I)c(OCCN(CC)CC)c(I)c1	4	6	-4	53*	3	-21	6	13	·
COc1ccc(NC(=S)Nc2ccc3nsnc3c2)cc1	41*	66*	23	97*	18	43	97*	16	>100
CN(Cc1ccc(Cl)c(Cl)c1)C(=O)c1cccc(S(=O)(=O)N2CCN(Cc3ccccc3)CC2)c1	-2	2	5	72*	1	41	49*	6	>100
CC(=O)Nc1ccc2nc3ccccc3nc2c1	7	-1	1	50*	5	7	9	2	·
CS(=O)(=O)n1nc(-c2ccc(Cl)cc2)nc1N	3	4	0	3	-3	-15	·	·	·
O=C1C(O)=C(O)C(=O)c2ccccc21	15	30*	3	92*	10	11	67*	7	>100
Cc1ccc(S(=O)(=O)N2CCN(C(=O)COC(=O)COc3ccc(Br)cc3)CC2)c(C)c1	-9	-9	-2	·	·	·	·	·	·
SMILES	PAFAH2 inh	PAFAH1B3 inh	PAFAH1B2 inh	Apaf-1 inh	pPAFAH inh	PREPL inhibitor	Apaf-1 inh conf2	Rh110 interf inh	Fluor interf inh
CN(C)CCN(C(=O)c1cccc2ccccc12)c1nc2cc3c(cc2s1)OCO3	4	1	-5	52*	3	14	25	6	·
CN1CCN(c2ccc(NC(=O)c3cc(S(N)(=O)=O)ccc3N3CCOCC3)cc2)CC1	7	0	2	40*	-1	21	5	8	·
COc1ccc(NC(=O)CCn2c(=S)[nH]c3ccccc3c2=O)cc1	-5	2	1	86*	4	10	7	5	·
N#Cc1c(N)nc(N2CCCC2)c(C#N)c1-c1ccc(Cl)cc1	4	-1	2	12	4	4	·	·	·
CCOc1cc(CNc2ccc(N3CCCC3)cc2)cc(Cl)c1OC	13	3	1	55*	23	37	51*	9	>100
COc1ccc(Nc2ccc3c(c2)=NC2(CCCCC2)[N+]=3[O-])cc1	11	11	9	80*	6	21	70*	12	>100
N#Cc1c(N2CCCCC2)nc(N)c2c(N)nc3c(c12)CC(c1ccccc1)O3 (centres undefined)	10	10	0	42*	10	10	12	3	·
CC(=O)N1CCN(S(=O)(=O)c2cccc(C(=O)OCc3cccc(F)c3)c2)CC1	7	3	9	3	11	7	·	·	·
CCOC(=O)c1cnc2ccc(C)cc2c1Nc1ccc(N2CCOCC2)cc1	10	12	-4	41*	5	14	37	9	·
CC1(C)Cc2ccccc2C(Nn2cnnc2)=N1	-5	6	-2	4	4	2	·	·	·
CCOC(=O)C(C(=O)Cc1ccccc1)c1ccccc1 (centres undefined)	10	12	9	·	·	·	·	·	·
COc1cccc(-c2sc3ccccc3c2-c2ccc(OCCN3CCCCC3)cc2)c1	3	0	3	64*	6	4	8	14	·
O=C(COC(=O)c1ccccc1)NCC1CCCO1 (centres undefined)	17	15	0	56*	2	11	5	1	·
O=C(OCC(=O)N1CCN(S(=O)(=O)c2ccccc2)CC1)c1ccc([N+](=O)[O-])o1	-2	7	0	80*	4	2	18	10	·
COc1ccc(/C=N/Nc2cc(N3CCCC3)nc(N3CCCC3)n2)cc1	0	10	4	93*	5	30	96*	5	>100
Nc1c(N(CCC2=CCCCC2)C(=O)Cc2ccccc2F)c(=O)[nH]c(=O)n1Cc1ccccc1	3	3	7	8	7	7	·	·	·
Cc1ccc(SCc2[nH]nc3c2C2(C(=O)Nc4ccc([N+](=O)[O-])cc42)C(C#N)=C(N)O3)cc1 (centres undefined)	-3	5	6	5	5	2	·	·	·
